Laboratory results as given in ChEMBL document CHEMBL4673384, “Studying Histone Deacetylase Inhibition and Apoptosis Induction of Psammaplin A Monomers with Modified Thiol Group” (ACS Med Chem Lett, 2021).
Calls of active or inactive are those of the source. The rule behind the calls is not given here.

Experiments:
[1] = Toxicity in mouse LL/2 cells inoculated C57BL/6J mouse assessed as effect on body weight by measuring end body weight at 100 mg/kg, ip administered for 12 days and measured for every 2 days (reference value: 17.8 +/- 0.7 g); assay type: organism-based; settings: in vivo, 288 h, time 12 day
HL-60 [2] = assay: Induction of apoptosis in human HL-60 cells assessed as late apoptotic cells at 1 uM incubated for 24 hrs by propidium iodide and annexin-V FITC staining based FACS analysis (reference value: 4.8 %); assay type: functional
HL-60 [3] = assay: Induction of apoptosis in human HL-60 cells assessed as cleavage of caspase-3 at 0.5 to 2 uM after 24 hrs Western blot analysis; assay type: functional, cell-based; settings: dose 0.5-2 µM
Summary of the method: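 HL-60 cells were treated for 24 h at the indicated concentrations, then analysed by Western blot. Blots were probed for cleavage of PARP and caspase-3, -8 and -9. Ac-H3, Ac-α-tubulin and β-actin were also detected, with β-actin as the loading reference.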

HL-60 [4] = assay: Induction of apoptosis in human HL-60 cells assessed as late apoptotic cells at 0.5 uM incubated for 24 hrs by propidium iodide and annexin-V FITC staining based FACS analysis (reference value: 4.8 %); assay type: functional

SMILES	Activity [1] [g]	Activity (HL-60 [2]) [%]	Activity (HL-60 [3])	Activity (HL-60 [4]) [%]
O=C(NCCS)/C(Cc1ccc(O)c(Br)c1)=N/O	16.9	–	–	–
O=C(CCNC(=O)/C(Cc1ccc(O)c(Br)c1)=N/O)NO	–	12.6	Active	5.9
